pIC50: −log10 of the molar value. ≈ marks a conversion by molar mass, not a printed value.
Columns and labels:
[1] = Lipophilicity, log D at pH 7.4; assay type: physicochemical; conditions: buffer
[2] = Solubility of the compound; assay type: physicochemical
How it was run: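 Solubility measured by nephelometry.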

[3] = target: T1, Cytochrome P450 1A2 (Homo sapiens, UniProt P05177); test: Inhibition of human recombinant CYP1A2; assay type: ADME
T1 sequence (P05177 whole entry): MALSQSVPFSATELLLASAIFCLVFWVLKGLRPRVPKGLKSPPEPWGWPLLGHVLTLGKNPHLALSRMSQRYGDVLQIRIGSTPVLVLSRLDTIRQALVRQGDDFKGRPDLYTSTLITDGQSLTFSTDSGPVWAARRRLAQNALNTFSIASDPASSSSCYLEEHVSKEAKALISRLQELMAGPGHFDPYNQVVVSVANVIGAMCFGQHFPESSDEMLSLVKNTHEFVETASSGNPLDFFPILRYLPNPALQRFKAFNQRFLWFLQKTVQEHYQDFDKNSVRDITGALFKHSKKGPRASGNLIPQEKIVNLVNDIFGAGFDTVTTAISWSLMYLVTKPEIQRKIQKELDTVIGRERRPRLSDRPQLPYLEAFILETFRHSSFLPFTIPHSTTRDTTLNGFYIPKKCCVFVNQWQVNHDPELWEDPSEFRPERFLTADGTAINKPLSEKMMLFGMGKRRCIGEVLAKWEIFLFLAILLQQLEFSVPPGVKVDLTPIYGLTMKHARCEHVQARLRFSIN
How it was run: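 Human recombinant CYP1A2 with 3-cyano-7-ethoxycoumarin as probe substrate. Fluorescence read at Ex 410 nm / Em 460 nm. IC50 determined.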

[4] = target: Albumin (Homo sapiens, UniProt P02768); test: Binding affinity to human serum albumin; assay type: ADME; conditions: isolated protein
[5] = test system: Caco-2; test: Permeability across human Caco-2 cells assessed as compound transport per hr; assay type: ADME, cell-based
[6] = Metabolic stability in mouse liver S9 fraction assessed as compound remaining after 15 mins; assay type: ADME, subcellular; conditions: read-out: Activity
How it was run: (§1)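 Compound exposed for 15 min to hepatic S9 fraction, human or mouse according to the line. Read-out is percent of parent compound remaining.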

[7] = Metabolic stability in human liver S9 fraction assessed as compound remaining after 15 mins; assay type: ADME, subcellular; conditions: read-out: Activity; how it was run: as §1
[8] = target: Cytochrome P450 1A2 (Homo sapiens) (UniProt P05177); test: Inhibition of human recombinant CYP1A2 by kinetic assay
[9] = target: Cytochrome P450 2C9 (Homo sapiens, UniProt P11712); test: Inhibition of human recombinant CYP2C9; assay type: ADME
[10] = target: hERG (KCNH2) (Homo sapiens, UniProt Q12809); test: Inhibition of human ERG at 10 uM
[11] = target: Cytochrome P450 2D6 (Homo sapiens, UniProt P10635); test: Inhibition of human recombinant CYP2D6; assay type: ADME
[12] = target: Cytochrome P450 2C19 (Homo sapiens, UniProt P33261); test: Inhibition of human recombinant CYP2C19; assay type: ADME
[13] = target: Cytochrome P450 3A4 (Homo sapiens, UniProt P08684); test: Inhibition of human recombinant CYP3A4; assay type: ADME
[14] = target: Glycogen synthase kinase-3 beta (Rattus norvegicus) (UniProt P18266); test: Inhibition of GSK3-beta assessed as tau phosphorylation
[15] = target: Cyclin-dependent kinase 5 (Homo sapiens) (UniProt Q00535); test: Inhibition of CDK5 at 10 uM
[16] = target: Cyclin-dependent kinase 2 (Homo sapiens) (UniProt P24941); test: Inhibition of CDK2 at 10 uM
[17] = target: Cyclin-dependent kinase 4 (Homo sapiens) (UniProt P11802); test: Inhibition of CDK4 at 10 uM
[18] = target: Voltage-gated inwardly rectifying potassium channel KCNH2 (Homo sapiens, UniProt Q12809); test: Inhibition of human ERG
[19] = target: Cyclin-dependent kinase 9 (Homo sapiens) (UniProt P50750); test: Inhibition of CDK9 at 10 uM
Chain of Cyclin-dependent kinase 9 (Homo sapiens) (P50750 whole entry): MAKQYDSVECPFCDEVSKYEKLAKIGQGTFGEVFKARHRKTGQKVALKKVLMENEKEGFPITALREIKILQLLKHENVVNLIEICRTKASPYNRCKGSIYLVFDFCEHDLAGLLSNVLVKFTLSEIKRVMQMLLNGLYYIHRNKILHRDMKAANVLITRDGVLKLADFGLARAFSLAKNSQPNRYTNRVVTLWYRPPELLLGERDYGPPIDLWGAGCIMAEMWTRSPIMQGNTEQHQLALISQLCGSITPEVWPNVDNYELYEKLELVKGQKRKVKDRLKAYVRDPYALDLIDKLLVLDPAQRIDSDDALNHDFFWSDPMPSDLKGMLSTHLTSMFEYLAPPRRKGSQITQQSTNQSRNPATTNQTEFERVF

Chain of Albumin (P02768 whole entry): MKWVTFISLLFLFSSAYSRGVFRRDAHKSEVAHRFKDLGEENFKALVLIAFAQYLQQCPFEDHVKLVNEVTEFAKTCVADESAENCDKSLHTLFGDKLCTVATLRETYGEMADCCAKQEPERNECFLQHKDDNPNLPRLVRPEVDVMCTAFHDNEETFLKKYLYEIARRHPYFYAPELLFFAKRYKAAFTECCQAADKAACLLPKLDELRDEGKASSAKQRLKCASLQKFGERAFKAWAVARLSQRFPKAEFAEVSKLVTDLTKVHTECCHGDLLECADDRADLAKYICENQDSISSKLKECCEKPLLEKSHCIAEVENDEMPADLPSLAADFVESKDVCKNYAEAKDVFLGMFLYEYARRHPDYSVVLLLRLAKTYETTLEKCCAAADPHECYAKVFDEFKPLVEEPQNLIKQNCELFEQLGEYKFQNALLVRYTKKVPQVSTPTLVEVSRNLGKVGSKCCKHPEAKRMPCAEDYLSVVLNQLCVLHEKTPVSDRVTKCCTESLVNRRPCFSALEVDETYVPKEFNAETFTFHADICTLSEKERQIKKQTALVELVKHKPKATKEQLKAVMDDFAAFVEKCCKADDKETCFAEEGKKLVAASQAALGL
Chain of Cytochrome P450 3A4 (P08684 whole entry): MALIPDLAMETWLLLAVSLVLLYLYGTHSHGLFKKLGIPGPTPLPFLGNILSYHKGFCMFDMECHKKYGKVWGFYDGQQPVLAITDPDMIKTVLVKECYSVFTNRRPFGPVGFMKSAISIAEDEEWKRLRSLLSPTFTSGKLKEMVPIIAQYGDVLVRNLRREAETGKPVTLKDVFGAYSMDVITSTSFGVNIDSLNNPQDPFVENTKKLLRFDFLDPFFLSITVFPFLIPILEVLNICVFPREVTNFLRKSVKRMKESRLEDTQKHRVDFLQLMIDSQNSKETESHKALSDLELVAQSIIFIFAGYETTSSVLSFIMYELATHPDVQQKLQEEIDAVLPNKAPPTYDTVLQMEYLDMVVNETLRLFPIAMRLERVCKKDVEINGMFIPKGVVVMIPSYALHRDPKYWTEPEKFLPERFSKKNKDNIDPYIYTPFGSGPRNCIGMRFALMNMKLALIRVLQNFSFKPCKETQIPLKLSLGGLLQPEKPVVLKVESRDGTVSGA
Chain of Cytochrome P450 2C19 (P33261 whole entry): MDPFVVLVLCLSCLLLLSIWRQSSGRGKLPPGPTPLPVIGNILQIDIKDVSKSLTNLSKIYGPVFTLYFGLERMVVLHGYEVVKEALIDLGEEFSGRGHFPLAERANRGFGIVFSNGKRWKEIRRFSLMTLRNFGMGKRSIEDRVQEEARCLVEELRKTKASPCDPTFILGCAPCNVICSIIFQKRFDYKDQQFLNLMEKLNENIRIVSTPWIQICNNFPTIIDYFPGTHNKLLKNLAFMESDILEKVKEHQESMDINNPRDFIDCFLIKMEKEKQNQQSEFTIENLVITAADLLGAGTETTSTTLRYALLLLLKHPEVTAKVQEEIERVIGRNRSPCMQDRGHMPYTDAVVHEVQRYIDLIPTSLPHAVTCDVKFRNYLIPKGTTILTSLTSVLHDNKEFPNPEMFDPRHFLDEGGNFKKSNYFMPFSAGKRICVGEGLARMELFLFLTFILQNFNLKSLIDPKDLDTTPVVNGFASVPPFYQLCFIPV
Chain of Cytochrome P450 2D6 (P10635 whole entry): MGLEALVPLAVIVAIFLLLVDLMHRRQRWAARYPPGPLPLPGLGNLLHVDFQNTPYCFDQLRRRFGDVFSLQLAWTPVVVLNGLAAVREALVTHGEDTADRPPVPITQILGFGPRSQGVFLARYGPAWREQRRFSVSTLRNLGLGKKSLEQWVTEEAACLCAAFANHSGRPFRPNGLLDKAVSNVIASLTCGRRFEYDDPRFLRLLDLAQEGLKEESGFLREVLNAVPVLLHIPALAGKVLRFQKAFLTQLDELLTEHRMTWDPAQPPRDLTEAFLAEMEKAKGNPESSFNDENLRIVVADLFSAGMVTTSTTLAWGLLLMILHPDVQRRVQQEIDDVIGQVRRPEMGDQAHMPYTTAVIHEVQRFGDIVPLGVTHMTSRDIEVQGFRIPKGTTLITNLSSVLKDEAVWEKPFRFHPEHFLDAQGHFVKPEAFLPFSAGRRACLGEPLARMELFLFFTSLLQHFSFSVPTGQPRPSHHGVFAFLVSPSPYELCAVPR
Chain of Cytochrome P450 2C9 (P11712 whole entry): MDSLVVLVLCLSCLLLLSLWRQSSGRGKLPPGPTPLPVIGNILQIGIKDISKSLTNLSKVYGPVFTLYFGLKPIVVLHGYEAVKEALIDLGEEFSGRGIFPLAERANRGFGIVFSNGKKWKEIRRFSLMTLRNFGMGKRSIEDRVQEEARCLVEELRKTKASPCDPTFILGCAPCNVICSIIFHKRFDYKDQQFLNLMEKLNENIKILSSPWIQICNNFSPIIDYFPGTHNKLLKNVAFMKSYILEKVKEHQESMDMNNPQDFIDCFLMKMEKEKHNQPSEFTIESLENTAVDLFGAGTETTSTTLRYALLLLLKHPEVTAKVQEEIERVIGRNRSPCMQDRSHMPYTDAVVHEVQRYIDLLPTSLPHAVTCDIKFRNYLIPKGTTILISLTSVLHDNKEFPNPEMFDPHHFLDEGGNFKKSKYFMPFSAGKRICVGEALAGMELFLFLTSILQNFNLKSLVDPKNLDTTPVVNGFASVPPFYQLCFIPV
Chain of hERG (KCNH2) (Q12809 whole entry): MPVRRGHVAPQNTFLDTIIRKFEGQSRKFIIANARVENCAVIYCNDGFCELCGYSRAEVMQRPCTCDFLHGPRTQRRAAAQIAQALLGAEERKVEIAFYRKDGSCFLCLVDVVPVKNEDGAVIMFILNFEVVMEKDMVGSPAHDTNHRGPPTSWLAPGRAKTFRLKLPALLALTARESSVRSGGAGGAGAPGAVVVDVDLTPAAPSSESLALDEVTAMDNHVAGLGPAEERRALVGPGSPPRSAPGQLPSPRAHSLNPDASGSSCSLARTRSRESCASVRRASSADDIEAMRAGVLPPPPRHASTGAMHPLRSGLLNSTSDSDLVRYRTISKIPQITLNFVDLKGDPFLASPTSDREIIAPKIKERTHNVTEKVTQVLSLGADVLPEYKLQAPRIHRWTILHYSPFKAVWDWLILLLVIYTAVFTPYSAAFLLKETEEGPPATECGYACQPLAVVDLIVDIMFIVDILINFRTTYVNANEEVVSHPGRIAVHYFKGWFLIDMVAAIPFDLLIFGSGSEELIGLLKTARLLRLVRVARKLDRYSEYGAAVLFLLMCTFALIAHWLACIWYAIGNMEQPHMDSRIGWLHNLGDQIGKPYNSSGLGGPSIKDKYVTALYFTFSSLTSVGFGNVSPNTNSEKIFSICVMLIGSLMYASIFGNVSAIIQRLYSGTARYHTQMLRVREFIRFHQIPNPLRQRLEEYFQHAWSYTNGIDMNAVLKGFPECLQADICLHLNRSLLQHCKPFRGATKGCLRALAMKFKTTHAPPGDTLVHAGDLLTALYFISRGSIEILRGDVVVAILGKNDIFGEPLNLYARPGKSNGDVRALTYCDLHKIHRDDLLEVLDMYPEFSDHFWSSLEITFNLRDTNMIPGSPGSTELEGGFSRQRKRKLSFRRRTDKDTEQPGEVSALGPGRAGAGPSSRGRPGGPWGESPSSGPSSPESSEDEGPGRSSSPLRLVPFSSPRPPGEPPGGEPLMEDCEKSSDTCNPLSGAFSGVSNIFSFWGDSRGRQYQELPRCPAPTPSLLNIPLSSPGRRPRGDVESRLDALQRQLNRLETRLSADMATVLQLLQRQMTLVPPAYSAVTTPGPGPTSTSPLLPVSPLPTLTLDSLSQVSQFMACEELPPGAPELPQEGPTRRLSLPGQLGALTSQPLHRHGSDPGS
Chain of Glycogen synthase kinase-3 beta (Rattus norvegicus) (P18266 whole entry, looked up): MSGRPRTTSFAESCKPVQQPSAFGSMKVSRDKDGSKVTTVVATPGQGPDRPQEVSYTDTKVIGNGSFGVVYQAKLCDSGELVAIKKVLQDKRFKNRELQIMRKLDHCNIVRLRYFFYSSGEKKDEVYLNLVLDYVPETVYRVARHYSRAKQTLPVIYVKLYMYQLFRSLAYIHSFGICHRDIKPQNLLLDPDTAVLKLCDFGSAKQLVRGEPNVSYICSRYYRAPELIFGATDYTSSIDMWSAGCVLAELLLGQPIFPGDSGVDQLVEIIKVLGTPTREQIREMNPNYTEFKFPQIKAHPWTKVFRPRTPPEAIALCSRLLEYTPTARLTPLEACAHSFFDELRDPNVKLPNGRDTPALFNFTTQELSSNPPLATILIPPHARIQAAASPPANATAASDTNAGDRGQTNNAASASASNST
Chain of Cyclin-dependent kinase 4 (Homo sapiens) (P11802 whole entry): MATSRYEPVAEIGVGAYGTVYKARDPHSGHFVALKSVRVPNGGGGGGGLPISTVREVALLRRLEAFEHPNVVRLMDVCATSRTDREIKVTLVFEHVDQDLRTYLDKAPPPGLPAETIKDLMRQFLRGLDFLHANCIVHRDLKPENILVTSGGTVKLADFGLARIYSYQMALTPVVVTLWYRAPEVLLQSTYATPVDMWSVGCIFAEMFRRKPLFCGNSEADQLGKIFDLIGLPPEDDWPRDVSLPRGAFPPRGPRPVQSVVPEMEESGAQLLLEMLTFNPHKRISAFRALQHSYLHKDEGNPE

O=C(O)CCC(=O)Nc1n[nH]c2cc(Cl)ccc12
logD [1]: < 1 | solubility ([2]; read-out: solubility): 716 µg/mL (≈ 2670 µM) | pIC50 [3]: < 4.30 | Activity [4]: < 90%

CCCC(=O)Nc1n[nH]c2cc(Cl)c(-c3ccc(N)cc3)cc12
pIC50 [3]: 6.01

CCCC(=O)Nc1n[nH]c2cc(Cl)c(-c3ccoc3)cc12
logD [1]: 4.1 | permeability [5]: 12.3% | remaining at 0.25 h [6]: 4% | solubility [2]: < 20 µg/mL | remaining at 0.25 h [7]: 45% | pIC50 [8]: 7.52 | pIC50 [3]: > 6.40

CN1CCN(CCCNC(=O)Nc2n[nH]c3cc(Cl)c(-c4ccccc4)cc23)CC1
remaining at 0.25 h [6]: 100% | solubility [2]: > 208 µg/mL

CCCC(=O)Nc1n[nH]c2cc(Cl)c(-c3ccc(O)cc3)cc12
logD [1]: 3.9 | permeability [5]: 8.02% | remaining at 0.25 h [6]: 19% | solubility [2]: < 20 µg/mL | pIC50 [8]: 7.10

CCCC(=O)Nc1n[nH]c2cc(-c3ccc(O)cc3)ccc12
permeability [5]: 15.25% | remaining at 0.25 h [6]: 4% | solubility [2]: 67 µg/mL (≈ 227 µM) | remaining at 0.25 h [7]: 58% | pIC50 [8]: 4.66 | pIC50 [3]: < 4.30 | Activity [4]: 97.3%

CCCC(=O)Nc1n[nH]c2cc(Cl)c(-c3ccc([N+](=O)[O-])cc3)cc12
pIC50 [3]: 5.35

CCCC(=O)Nc1n[nH]c2c(F)c(F)c(-c3ccccc3)cc12
logD [1]: 2.4 | remaining at 0.25 h [6]: 56% | solubility [2]: 4 µg/mL (≈ 12.7 µM) | remaining at 0.25 h [7]: 86%

CCCC(=O)Nc1n[nH]c2cc(Cl)c(Br)cc12
logD [1]: 4.4 | permeability [5]: 17.25% | remaining at 0.25 h [6]: 87% | solubility [2]: < 20 µg/mL | remaining at 0.25 h [7]: 97% | pIC50 [3]: 6.26

CC(C(=O)Nc1n[nH]c2cc(Cl)c(-c3ccccc3)cc12)N1CCCCC1 (centres undefined)
logD [1]: 3.53 | solubility [2]: < 20 µg/mL

CCCC(=O)Nc1n[nH]c2cc(-c3ccc(O)cc3)c(Br)cc12
logD [1]: 4.4 | pIC50 [9]: < 5.00 | remaining at 0.25 h [6]: 10% | solubility [2]: < 20 µg/mL | remaining at 0.25 h [7]: 91% | inhibition at 10 µM [10]: 7% | pIC50 [8]: 7.15 | pIC50 [11]: < 5.00 | pIC50 [3]: < 5.00 | pIC50 [12]: < 5.00 | pIC50 [13]: < 5.00 | Activity [4]: 99.3%

O=C(Nc1n[nH]c2cc(Cl)c(-c3ccccc3)cc12)N1CCCC1
remaining at 0.25 h [6]: 79% | solubility [2]: < 20 µg/mL

CCCC(=O)Nc1n[nH]c2c(F)c(F)ccc12
logD [1]: 3 | permeability [5]: 16.33% | remaining at 0.25 h [6]: 93% | solubility [2]: 54 µg/mL (≈ 226 µM) | remaining at 0.25 h [7]: 98%

CCCC(=O)Nc1n[nH]c2cc(Cl)c(-c3ccccc3)cc12
logD [1]: 3.7 | permeability [5]: 3.9% | pIC50 [9]: < 5.00 | remaining at 0.25 h [6]: 40% | solubility [2]: < 20 µg/mL | remaining at 0.25 h [7]: 91% | inhibition at 10 µM [10]: 24% | pIC50 [8]: 7.10 | pIC50 [11]: < 5.00 | pIC50 [3]: > 6.40 | pIC50 [12]: < 5.00 | pIC50 [13]: < 5.00 | Activity [4]: 99.4%

O=C(NCCCn1ccnc1)Nc1n[nH]c2cc(Cl)c(-c3ccccc3)cc12
remaining at 0.25 h [6]: 85% | solubility [2]: < 20 µg/mL

CCC(=O)Nc1n[nH]c2cc(Cl)ccc12
logD [1]: 2.2 | solubility ([2]; read-out: solubility): 168 µg/mL (≈ 751 µM) | Activity [4]: 92.8%

CCCC(=O)Nc1n[nH]c2cc(Cl)c(-c3ccc(C)cc3)cc12
pIC50 [3]: 5.76

O=C(Nc1ccccc1)Nc1n[nH]c2cc(Cl)c(-c3ccccc3)cc12
remaining at 0.25 h [6]: 92% | pIC50 [14]: 6.57 | solubility [2]: < 20 µg/mL | inhibition [15]: < 50% | inhibition [16]: < 50% | inhibition [17]: < 50% | pIC50 [18]: < 5.00 | inhibition [19]: 81%

CCCC(=O)Nc1n[nH]c2cc(-c3cc(F)cc(F)c3)ccc12
pIC50 [8]: 5.57 | pIC50 [3]: 4.86

CCCC(=O)Nc1n[nH]c2cc(-c3ccsc3)ccc12
pIC50 [3]: 5.72

O=C(CN1CCOCC1)Nc1n[nH]c2cc(Cl)c(-c3ccccc3)cc12
logD [1]: 3.49 | solubility [2]: 28 µg/mL (≈ 75.5 µM)

CCCC(=O)Nc1n[nH]c2cc(-c3ccccc3)ccc12
pIC50 [8]: 6.41 | pIC50 [3]: < 5.00

CCCC(=O)Nc1n[nH]c2cc(Cl)c(-c3ccc(OCc4ccccc4)cc3)cc12
pIC50 [3]: < 5.00

O=C(CN1CCOCC1)Nc1n[nH]c2cc(Cl)ccc12
logD [1]: 3.1 | solubility [2]: < 20 µg/mL

CCCC(=O)Nc1n[nH]c2cc(Cl)c(-c3ccc(F)cc3)cc12
pIC50 [8]: 6.89 | pIC50 [3]: 6.08

CCCC(=O)Nc1n[nH]c2cc(-c3cccnc3)ccc12
pIC50 [8]: 5.23 | pIC50 [3]: 5.92

From ChEMBL document CHEMBL1156291, “Design of potent and selective GSK3beta inhibitors with acceptable safety profile and pharmacokinetics” (Bioorg Med Chem Lett, 2010)
